{"data": "Results pooled from the literature", "note": "Compare with care: the assays were run in different laboratories."}
{"Compound": "COc1ccc(CCNCc2c(N)nc(N)nc2C2CC2)cc1", "cell line": "Vero", "assay": "cell growth or viability, SRB", "quantity": "IC50", "value": "71 µM"}
{"Compound": "COc1cc([C@@H]2c3cc4c(cc3[C@H](O)[C@H]3COC(=O)[C@H]23)OCO4)cc(OC)c1OC", "cell line": "NCI-H1299", "assay": "cell growth or viability, MTT", "conditions": "72 h", "quantity": "EC50", "value": "0.003 µM"}
{"Compound": "COc1c(O)cc2oc3cc(O)c(CC=C(C)C)c(O)c3c(=O)c2c1CC=C(C)C", "cell line": "22Rv1", "assay": "cell growth or viability", "conditions": "48 h", "quantity": "IC50", "value": "19.5 µM"}
{"Compound": "COc1cc(O)c(C(=O)/C=C/c2ccc(O)cc2)c(OC)c1", "cell line": "SPCA1", "assay": "cell growth or viability, MTT", "quantity": "IC50", "value": "25 µM"}
{"Compound": "CC(C)[C@H](NC(=O)[C@H](Cc1c[nH]c2ccccc12)NC(=O)[C@H](Cc1c[nH]cn1)NC(=O)[C@H](CCCNC(=N)N)NC(=O)[C@H](CCCNC(=N)N)NC(=O)[C@H](Cc1c[nH]c2ccccc12)NC(=O)[C@H](Cc1c[nH]c2ccccc12)NC(=O)[C@H](Cc1c[nH]cn1)NC(=O)[C@H](Cc1c[nH]c2ccccc12)NC(=O)[C@H](CCCNC(=N)N)NC(=O)[C@@H](N)CCCCN)C(=O)N[C@H](C(=O)N[C@@H](Cc1c[nH]c2ccccc12)C(N)=O)C(C)C", "cell line": "RAW264.7", "assay": "cell growth or viability, MTT", "conditions": "24 h", "quantity": "IC50", "value": "111 µM"}
{"Compound": "N.N.[Cl][Pt][Cl]", "cell line": "SMMC-7721", "assay": "cell growth or viability, MTT", "conditions": "48 h", "quantity": "IC50", "value": "6.43 µM"}
{"Compound": "COc1cccc2c1C(=O)c1c(O)c3c(c(O)c1C2=O)C[C@@](O)(C(=O)CO)C[C@@H]3O[C@H]1C[C@H](N)[C@H](O)[C@H](C)O1", "cell line": "SPCA1", "assay": "cell growth or viability, MTT", "quantity": "IC50", "value": "30 µM"}
{"Compound": "C[S+]([O-])CCCCN=C=S (centres unmarked)", "cell line": "RAW264.7", "assay": "NO release, inhibitor, Griess", "conditions": "10 µM, LPS-stimulated", "quantity": "inhibition", "value": "91.6%"}
{"Compound": "O=C(CC(=O)C(F)(F)F)C(F)(F)F", "cell line": "HL-60", "assay": "cell growth or viability, resazurin", "conditions": "72 h, dark", "quantity": "IC50", "value": "> 100 µM"}
{"Compound": "CC1=C(O)C(=O)C=C2C1=CC=C1[C@@]2(C)CC[C@@]2(C)[C@@H]3C[C@](C)(C(=O)O)CC[C@]3(C)CC[C@]12C", "cell line": "SMMC-7721", "assay": "cell growth or viability, MTT", "conditions": "20 µM", "quantity": "inhibition", "value": "70.6%"}
{"Compound": "Nc1nc(N)c(CNCCc2cccc(Cl)c2)c(C2CC2)n1", "cell line": "Vero", "assay": "cell growth or viability, SRB", "quantity": "IC50", "value": "76 µM"}
{"Compound": "OC[C@H](Cc1cccc(O)c1)[C@H](CO)Cc1cccc(O)c1", "cell line": "SPCA1", "assay": "cell growth or viability, MTT", "quantity": "IC50", "value": "61.1 µM"}
{"Compound": "COc1cccc(CCNCc2c(N)nc(N)nc2C2CC2)c1", "cell line": "Vero", "assay": "cell growth or viability, SRB", "quantity": "IC50", "value": "7.2 µM"}
{"Compound": "N.N.[Cl][Pt][Cl]", "cell line": "M109", "assay": "cell growth or viability, MTT", "quantity": "IC50", "value": "0.97 µM"}
